MrgX1 antagonist: human MrgX1 receptor antagonism, primary screen. Q96LB2. MRGX1-HEK293 calcium flux, Fluo-4, BAM8-22 antagonism; stronger effect = lower value. B-score at 10 µM. actives 1.3% (n = 310,000);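 active means calcium-response B-score plate-corrected more than 3 library SD below zero, starting fluorescence within 5 deviations, no agonist response on first addition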;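 further: peak minus trough fluorescence over baseline after final BAM8-22 challenge near maximal dose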
MrgX1 ag: human MrgX1 receptor agonism, primary screen; MrgX1-HEK293 cells, Fluo-4 calcium fluorescence, agonist mode; stronger effect = higher value; B-score at 10 µM; actives 0.44% (n = 310,000); AID 588627;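 active means calcium response B-score plate-corrected fluorescence ratio at least 3 library SD, with starting fluorescence B-score inside 5 SD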
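Material – MrgX1-expressing HEK293 cells · Input – 15,000 cells seeded per well · Dosing – compound as first of three additions · Times – overnight seeding, then 1 h dark dye loading · Measured by – kinetic Fluo-4 NW fluorescence of intracellular calcium · Read-out – B-scored fluorescence response ratio · Benchmarks – positive and negative control wells on each plate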
RGS4 inh: human RGS4 inhibition; HEK293 M3R/RGS4 inducible, Fluo-4 calcium flux; stronger effect = higher value; triggered by carbachol at its EC20; B-score at 10 µM; P49798; actives 0.45% (n = 310,000);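 active means B-score, a plate-corrected calcium signal, over three deviations above library mean, with baseline fluorescence within five deviations of library mean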;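 further: RGS4 expression induced by doxycycline in cells with stable M3 receptor; B-score is computed from the integrated fluorescence ratio over baseline after carbachol; higher B-score means a larger calcium signal and so more RGS4 inhibition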
Target sequence (P49798 whole entry, looked up): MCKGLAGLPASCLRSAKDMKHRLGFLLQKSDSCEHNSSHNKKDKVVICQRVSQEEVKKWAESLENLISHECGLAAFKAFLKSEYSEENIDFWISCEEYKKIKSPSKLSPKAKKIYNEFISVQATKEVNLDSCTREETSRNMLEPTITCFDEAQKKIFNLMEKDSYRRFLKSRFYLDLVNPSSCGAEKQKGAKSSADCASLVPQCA
RGS4 act: RGS4 potentiation or activation; HEK293 M3R/inducible RGS4, carbachol calcium flux Fluo4; stronger effect = lower value; actives 0.92% (n = 310,000); AID 463111; B-score at 10 µM;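 active means B-score of the integrated calcium signal more than 4 SD below the library mean, with starting fluorescence not abnormally high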;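 further: negative B-score means reduced calcium response which marks RGS4 activation or potentiation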
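Material: Inducible-RGS4 HEK293 cells carrying M3 receptor; also added: carbachol at ECmax as muscarinic agonist stimulus; incubation: compound preincubation 20 min at room temperature before agonist; signal: Fluo4-AM (2 µM) calcium-flux fluorescence, kinetic read; measure: integrated calcium ratio converted to B score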
MrgX1 allo act: allosterically activates human MrgX1 receptor signaling. MrgX1-HEK293, Fluo-4 calcium flux, FDSS; stronger effect = higher value. B-score at 10 µM. actives 0.63% (n = 310,000). AID 588675;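 active means plate-corrected calcium response at least 3 library SD above typical, normal starting fluorescence, not activating the receptor alone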;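 further: compound read alongside a low EC10 to EC30 dose of BAM8-22 agonist; peak minus trough fluorescence over baseline measured at the second addition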
Active calls of the source: *; i = inactive; . = no result given. Compounds with a hit are over-represented: about 3.5% of the library has one in this group of screens.

SMILES | MrgX1 antagonist | MrgX1 ag | RGS4 inh | RGS4 act | MrgX1 allo act
O=C(NC1CCCCC1)Oc1cccc2ccccc12 | i | i | i | i | i
Cc1cccc(CN2CCCC(C(=O)Nc3ccc(-c4cscn4)cc3)C2)c1 (stereo not given) | i | i | i | -7.3* | i
CC(C)CN1C(=O)/C(=C(/C#N)C(=O)NC2CCCCC2)c2ccccc21 | i | i | i | i | 8.2*
CC1=C(C)CS(=O)N(S(=O)(=O)c2ccc(Cl)cc2)C1 (stereo not given) | i | 52* | i | i | i
CNC(=O)c1cc2c(-c3ccccc3)nn(C)c2s1 | i | i | i | i | i
COC(=O)c1sccc1NC(=O)c1cc(-c2ccc(C)cc2C)nc2ccccc12 | i | i | i | i | i
CS(=O)(=O)Nc1cccc(C2=NN(S(C)(=O)=O)C(c3ccc4c(c3)OCO4)C2)c1 (stereo not given) | -7.6* | i | i | i | i
CCOC(=O)c1c(N2C(=O)Nc3cc(Cl)c(Cl)cc3N2O)sc2c1CCCCC2 | i | 50* | . | . | i
CCOc1cccc2sc(N(CCCN(C)C)C(=O)c3ccc(S(=O)(=O)N(CC)Cc4ccccc4)cc3)nc12 | i | i | i | -7.7* | i
C/C(=N/OC(=O)c1ccc(Cl)cc1Cl)c1oc(C)nc1C | i | i | i | i | i
COc1ccc(S(=O)(=O)O/N=C2\CCCc3ccccc32)cc1 | -4.7* | i | i | i | i
O=C(/C=C\Nc1cccc(F)c1)c1ccc2c(c1)OCO2 | -4.7* | i | i | i | i
CC1=NN(C(=O)COc2cc(C)ccc2C(C)C)C(O)(c2ccccc2)C1 (stereo not given) | i | i | i | i | 8*
CC(NC(=O)CCNS(=O)(=O)c1cccc2nonc12)c1ccccc1 (stereo not given) | i | i | i | i | i
CN1CCC=C(C(=O)N2c3ccccc3Sc3ccc(Cl)cc32)C1 | i | i | i | -10* | i
CC(CCc1ccccc1)NC(=O)COc1cc(F)ccc1[N+](=O)[O-] (stereo not given) | i | i | i | i | 8.3*
c1ccc2oc(-c3ccn[nH]3)cc2c1 | i | i | i | i | i
Cc1cc(C(=O)O)ccc1-c1ccc(/C=C2\SC(=O)N(CC(=O)Nc3ccc4c(c3)OCO4)C2=O)o1 | i | i | i | i | i
CC(C)CNC(=O)c1cccc(NC(=O)COc2ccc([N+](=O)[O-])cc2)c1 | i | i | i | i | i
Cc1ccccc1CN1C(=O)C(C)S/C1=N/N=C/c1ccco1 (stereo not given) | i | i | i | i | 13*
CCN(CC)CCNC(=O)CSc1c2c(nc3cc(Cl)ccc13)CCCC2 | i | i | i | -7.3* | i
Cc1cc2ncn(-c3ncccc3[N+](=O)[O-])c2cc1C | i | 27* | i | i | i
Cc1ccc(C)c(S(=O)(=O)N2CCCC2CNC(=O)C(=O)NCc2ccccn2)c1 (stereo not given) | i | i | i | i | i
C/C(=N\NC(=O)c1ccc(Cn2cc(Br)cn2)o1)c1ccc(NC(=O)c2ccoc2C)cc1 | . | . | i | -9.5* | .
COc1ccccc1-c1cn[nH]c1-c1ccc(OCc2ccccc2)cc1O | i | i | i | i | i
CC(NC(=O)/C=C/c1ccccc1[N+](=O)[O-])C1CC2CCC1C2 (stereo not given) | i | i | i | i | i
O=C1Nc2ccc(S(=O)(=O)N3CCCC3)c3cccc1c23 | i | i | i | i | i
CCN1C(=O)/C(=C2\SC(=S)N(c3c(C)n(C)n(-c4ccccc4)c3=O)C2=O)c2ccccc21 | i | i | i | i | i
Cc1ccc(-c2nc(=S)c3c(n2Cc2ccco2)CC(C)(C)OC3)cc1 | -6* | i | i | i | i

Screens from PubChem.
